Data: ChEMBL document CHEMBL5096174, “The Natural Alkaloid Berberine Can Reduce the Number of Pseudomonas aeruginosa Tolerant Cells” (2021)
Converted amounts (≈) assume the structure as drawn. The source made the active and inactive calls.

How the values were obtained:
Pseudomonas aeruginosa [1] = test: Bactericidal activity against Pseudomonas aeruginosa K1525 mexY mutant assessed as increase in biofilm production at 80 ug/ml incubated overnight by crystal voilet staining based analysis relative to control; type: functional; details: dose 80 µg/ml
Method in brief: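 Biofilms grown overnight at 37 °C in LB with or without berberine 80 µg/mL in flat-bottom microtiter wells. Planktonic phase removed and its OD600 read. Sessile phase washed with water, stained with 1% crystal violet for 15 min, washed, solubilised in 96% ethanol and read at OD570. Values normalised as OD570/OD600. Triplicate.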

[2] = Inhibition of efflux pump in wild type Pseudomonas aeruginosa K767 assessed as fold reduction in CFU count in presence of tobramycin incubated for 24 hrs by ethidium bromide efflux assay relative to tobramycin alone; details: in the assay text read “by planktonic persistence assay” for “by ethidium bromide efflux assay”
Method in brief: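 Stationary-phase overnight LB cultures (37 °C) exposed to tobramycin 20xMIC alone or with berberine 80 µg/mL for 24 h at 37 °C. At 0, 7 and 24 h, aliquots PBS-washed, 10-fold serially diluted, plated on antibiotic-free CLED agar. CFU counted after 24 h at 37 °C. Biological duplicate.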

Pseudomonas aeruginosa [3] = test: Bactericidal activity against wild type Pseudomonas aeruginosa K767 assessed as increase in biofilm production at 80 ug/ml incubated overnight by crystal voilet staining based analysis relative to control; type: functional; details: dose 80 µg/ml
Method in brief: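 Biofilms grown overnight at 37 °C in flat-bottom microtiter plates in LB with or without berberine 80 µg/mL. Planktonic OD600 recorded; washed sessile phase stained 15 min with 1% crystal violet, dye taken up in 96% ethanol, OD570 read. Output is OD570/OD600. Run in triplicate.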

Pseudomonas aeruginosa [4] = test: Antibacterial activity against Pseudomonas aeruginosa NC01 cystic fibrosis assessed as tobramycin MIC in presence of berberine; type: functional
Method in brief: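 Broth microdilution per CLSI guidelines, tobramycin MIC determined in presence of berberine 80 μg/mL; strains grown in LB. Combination considered synergistic when MIC with berberine was ≥4 times lower than tobramycin alone.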

Pseudomonas aeruginosa [5] = test: Antibacterial activity against cystic fibrosis isolate Pseudomonas aeruginosa C30 assessed as log reduction in tolerant cell in presence of berberine by broth microdilution method; type: functional
Method in brief: (§1)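 Overnight LB cultures at 37 °C were exposed to tobramycin 20xMIC, alone or with berberine 80 µg/mL, for 24 h at 37 °C. Aliquots were PBS-washed, serially 10-fold diluted and plated on antibiotic-free CLED agar. CFUs were counted after 24 h at 37 °C, before exposure (T0) and at T24. Biological duplicates.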

Pseudomonas aeruginosa [6] = test: Bactericidal activity against Pseudomonas aeruginosa K1525 mexY mutant persisters assessed as reduction in CFU at 20 times MIC incubated for 24 hrs by planktonic persistance assay; type: functional
Method in brief: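 Stationary-phase (overnight, LB, 37 °C) cultures exposed to tobramycin 20xMIC with or without berberine 80 µg/mL for 24 h at 37 °C. Aliquots taken before exposure and at 24 h, PBS-washed, serially 10-fold diluted and plated on antibiotic-free CLED agar. Surviving CFU counted after 24 h at 37 °C. Biological duplicate.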

Pseudomonas aeruginosa [7] = test: Antibacterial activity against Pseudomonas aeruginosa NC04 cystic fibrosis assessed as reduction in bacterial growth; type: functional
Pseudomonas aeruginosa [8] = test: Antibacterial activity against Pseudomonas aeruginosa NC02 cystic fibrosis assessed as reduction in bacterial growth; type: functional
Pseudomonas aeruginosa [9] = test: Antibacterial activity against Pseudomonas aeruginosa NC01 cystic fibrosis assessed as reduction in bacterial growth; type: functional
Pseudomonas aeruginosa [10] = test: Antibacterial activity against Pseudomonas aeruginosa NC10 cystic fibrosis assessed as tobramycin MIC in presence of berberine; type: functional
Method in brief: (§2)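 Tobramycin MIC by CLSI broth microdilution in the presence of berberine 80 µg/mL.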

Pseudomonas aeruginosa [11] = test: Antibacterial activity against Pseudomonas aeruginosa NC06 cystic fibrosis assessed as reduction in bacterial growth; type: functional
Pseudomonas aeruginosa [12] = test: Antibacterial activity against Pseudomonas aeruginosa NC06 cystic fibrosis assessed as tobramycin MIC in presence of berberine; type: functional; method in brief: as §2
Pseudomonas aeruginosa [13] = test: Antibacterial activity against Pseudomonas aeruginosa NC02 cystic fibrosis assessed as tobramycin MIC in presence of berberine; type: functional; method in brief: as §2
Pseudomonas aeruginosa [14] = test: Antibacterial activity against clinical isolate Pseudomonas aeruginosa C54 assessed as log reduction in tolerant cell in presence of berberine by broth microdilution method; type: functional; method in brief: as §1
Pseudomonas aeruginosa [15] = test: Antibacterial activity against clinical isolate Pseudomonas aeruginosa C54 assessed as fold reduction in MIC in presence of berberine by broth microdilution method; type: functional
Method in brief: (§3)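 Tobramycin MIC was determined without and with berberine 80 µg/mL by CLSI broth microdilution. The combination was called synergistic when the MIC with berberine was ≥4 times lower than with tobramycin alone.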

Pseudomonas aeruginosa [16] = test: Antibacterial activity against clinical isolate Pseudomonas aeruginosa C84 assessed as fold reduction in MIC in presence of berberine by broth microdilution method; type: functional; method in brief: as §3
Pseudomonas aeruginosa [17] = test: Antibacterial activity against cystic fibrosis isolate Pseudomonas aeruginosa NC06 assessed as fold reduction in MIC in presence of berberine by broth microdilution method; type: functional; method in brief: as §3
Pseudomonas aeruginosa [18] = test: Antibacterial activity against clinical isolate Pseudomonas aeruginosa C59 assessed as fold reduction in MIC in presence of berberine by broth microdilution method; type: functional; method in brief: as §3
Pseudomonas aeruginosa [19] = test: Antibacterial activity against cystic fibrosis isolate Pseudomonas aeruginosa NC06 assessed as reduction in tolerant cell in presence of berberine by broth microdilution method; type: functional; method in brief: as §1
Pseudomonas aeruginosa [20] = test: Antibacterial activity against cystic fibrosis isolate Pseudomonas aeruginosa C25 assessed as fold reduction in MIC in presence of berberine by broth microdilution method; type: functional; method in brief: as §3
Pseudomonas aeruginosa [21] = test: Antibacterial activity against wild type Pseudomonas aeruginosa K767 assessed as reduction in bacterial growth rate in presence of berberine; type: functional, organism-based
Method in brief: (§4)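 Overnight LB cultures diluted to OD600 0.1 and shaken at 140 rpm, 37 °C, for 24 h with or without berberine 80 µg/mL. OD600 read at 2, 4, 6, 8 and 24 h. Biological triplicates.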

Pseudomonas aeruginosa [22] = test: Bactericidal activity against wild type Pseudomonas aeruginosa K767 persisters assessed as reduction in CFU at 20 times MIC incubated for 24 hrs by planktonic persistance assay; type: functional
Method in brief: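 Stationary-phase overnight LB cultures at 37 °C were exposed to tobramycin 20xMIC, alone or with berberine 80 µg/mL, for 24 h at 37 °C. At 0, 7 and 24 h, aliquots were PBS-washed, 10-fold diluted and plated on antibiotic-free CLED agar, and survivor CFUs were counted after 24 h at 37 °C. Mean of two biological replicates ± SD.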

Pseudomonas aeruginosa [23] = test: Antibacterial activity against Pseudomonas aeruginosa K1525 mexY mutant assessed as reduction in bacterial growth rate in presence of berberine; type: functional, organism-based; method in brief: as §4
Pseudomonas aeruginosa [24] = test: Antibacterial activity against Pseudomonas aeruginosa NC10 cystic fibrosis assessed as reduction in bacterial growth; type: functional
Pseudomonas aeruginosa [25] = test: Antibacterial activity against clinical isolate Pseudomonas aeruginosa C84 assessed as log reduction in tolerant cell in presence of berberine by broth microdilution method; type: functional; method in brief: as §1
Pseudomonas aeruginosa [26] = test: Bactericidal activity against Pseudomonas aeruginosa K1525 mexY mutant assessed as reduction in log increase in tolerant cells at 1000 times MIC measured after 24 hrs; type: functional
Method in brief: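 Biofilms were grown overnight in LB in 35 mm dishes at 37 °C, then held 24 h at 37 °C in LB with tobramycin 1000xMIC, alone or with berberine 80 or 320 µg/mL. Biofilms were detached mechanically at T0 and T24, resuspended in PBS, 10-fold diluted and plated on CLED agar, and CFUs were counted after 24 h at 37 °C. Biological triplicates.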

Pseudomonas aeruginosa [27] = test: Antibacterial activity against Pseudomonas aeruginosa C61 assessed as log reduction of bacterial population measured after 24 hrs; type: functional; method in brief: as §1
Pseudomonas aeruginosa [28] = test: Antibacterial activity against cystic fibrosis isolate Pseudomonas aeruginosa AR48 assessed as fold reduction in MIC in presence of berberine by broth microdilution method; type: functional; method in brief: as §3
Pseudomonas aeruginosa [29] = test: Antibacterial activity against cystic fibrosis isolate Pseudomonas aeruginosa C25 assessed as log reduction in tolerant cell in presence of berberine by broth microdilution method; type: functional; method in brief: as §1
Pseudomonas aeruginosa [30] = test: Antibacterial activity against Pseudomonas aeruginosa NC04 cystic fibrosis assessed as tobramycin MIC in presence of berberine; type: functional
Method in brief: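 Broth microdilution per CLSI; tobramycin MIC determined with berberine present at 80 µg/mL. Synergy defined as MIC in presence of berberine ≥4 times lower than tobramycin alone.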

For `COc1ccc2cc3[n+](cc2c1OC)CCc1cc2c(cc1-3)OCO2` [BERBERINE], the Activity (Pseudomonas aeruginosa [1]) was 50%, the fold change (FC) [2] was 10 and the Activity (Pseudomonas aeruginosa [3]) was 100%.

For `NC[C@H]1O[C@H](O[C@H]2[C@H](O)[C@@H](O[C@H]3O[C@H](CO)[C@@H](O)[C@H](N)[C@H]3O)[C@H](N)C[C@@H]2N)[C@H](N)C[C@@H]1O` [TOBRAMYCIN], the MIC (Pseudomonas aeruginosa [4]) was 8 µg/mL, the “log(activity)” value (Pseudomonas aeruginosa [5]) was 3 and the Activity (Pseudomonas aeruginosa [6]) was 250000 CFU/ml. The MIC (Pseudomonas aeruginosa [7]) was 0.5 µg/mL (≈ 1.07 µM), the MIC (Pseudomonas aeruginosa [8]) was 32 µg/mL (≈ 68.4 µM) and the MIC (Pseudomonas aeruginosa [9]) was 16 µg/mL (≈ 34.2 µM). For the same compound, the MIC (Pseudomonas aeruginosa [10]) was 0.25 µg/mL, the MIC (Pseudomonas aeruginosa [11]) was 2 µg/mL (≈ 4.28 µM) and the MIC (Pseudomonas aeruginosa [12]) was 0.5 µg/mL. The MIC (Pseudomonas aeruginosa [13]) was 16 µg/mL, the “log(activity)” value (Pseudomonas aeruginosa [14]) was 1.5 and the “fold change (FC)” value (Pseudomonas aeruginosa [15]) was 2. For the same compound, the “fold change (FC)” value (Pseudomonas aeruginosa [16]) was 4, the “fold change (FC)” value (Pseudomonas aeruginosa [17]) was 4 and the “fold change (FC)” value (Pseudomonas aeruginosa [18]) was 2. For the same compound, the “log(activity)” value (Pseudomonas aeruginosa [19]) was 2, the “fold change (FC)” value (Pseudomonas aeruginosa [20]) was 16 and the Activity (Pseudomonas aeruginosa [21]) was “Active”. For the same compound, the log(activity) (Pseudomonas aeruginosa [22]) was 4.11e+07, the Activity (Pseudomonas aeruginosa [23]) was “Active” and the MIC (Pseudomonas aeruginosa [24]) was 1 µg/mL (≈ 2.14 µM). For the same compound, the “log(activity)” value (Pseudomonas aeruginosa [25]) was 0.5, the “log(activity)” value (Pseudomonas aeruginosa [26]) was 3 and the “log(activity)” value (Pseudomonas aeruginosa [27]) was 1. For the same compound, the “fold change (FC)” value (Pseudomonas aeruginosa [28]) was 4, the “log(activity)” value (Pseudomonas aeruginosa [29]) was 2.5 and the MIC (Pseudomonas aeruginosa [30]) was < 0.125 µg/mL.
